CRFR2-BP antag: CRF-BP/CRF-R2 complex antagonism | HEK293 CRF-R2/CRF-BP, CRF-induced calcium fluorescence | inhibition, % at 11.8 µM | hit rate 0.59% among 350,000;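 active = inhibition of the ligand-induced calcium signal above about 50% at the single tested concentration, limit read from the data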
CSN deneddyl inh: CSN deneddylation inhibition; Q92905; Purified CSN, SCF-Nedd8-OG deneddylation, fluorescence polarization; inhibition, % at 12.5 µM; hit rate 0.38% among 360,000; AID 651999;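 active = pattern-corrected inhibition above about 35%, with an unprinted fluorescence ratio check between 0.5 and 1.5, limit read from the data, passing the limit was not always enough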;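 also: 0% = enzyme with substrate and 100% = substrate without enzyme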
Target sequence (Q92905 whole entry, looked up, one chain of several): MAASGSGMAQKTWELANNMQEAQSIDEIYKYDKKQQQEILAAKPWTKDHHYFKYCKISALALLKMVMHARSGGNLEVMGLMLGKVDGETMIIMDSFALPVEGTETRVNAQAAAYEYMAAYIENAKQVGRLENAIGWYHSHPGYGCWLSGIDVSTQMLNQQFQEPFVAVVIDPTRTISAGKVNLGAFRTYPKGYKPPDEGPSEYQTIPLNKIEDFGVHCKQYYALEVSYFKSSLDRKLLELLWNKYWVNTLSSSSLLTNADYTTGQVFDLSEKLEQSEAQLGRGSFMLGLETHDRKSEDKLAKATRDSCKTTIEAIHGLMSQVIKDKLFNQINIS
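Test system: Human Csn5 produced in HEK293T cells | Compound: 12.5 µM single point | Times: 90 min, room temperature | Signal: Fluorescence polarization readout | Read-out basis: % inhibition of substrate cleavage by Csn5 | Controls: no-enzyme wells high, enzyme-with-substrate wells low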
Rpn11 block: inhibitors of human proteasome Rpn11; O00487; human 26S proteasome, Ub4-pepOG fluorescence polarization; 20S core pre-blocked with epoxomicin; calls only at 20 µM; hit rate 0.59% among 360,000;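 active = inhibition at 20 µM, scaled to each plate's controls, above about 33%, limit read from the data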
Target sequence (O00487 whole entry, looked up): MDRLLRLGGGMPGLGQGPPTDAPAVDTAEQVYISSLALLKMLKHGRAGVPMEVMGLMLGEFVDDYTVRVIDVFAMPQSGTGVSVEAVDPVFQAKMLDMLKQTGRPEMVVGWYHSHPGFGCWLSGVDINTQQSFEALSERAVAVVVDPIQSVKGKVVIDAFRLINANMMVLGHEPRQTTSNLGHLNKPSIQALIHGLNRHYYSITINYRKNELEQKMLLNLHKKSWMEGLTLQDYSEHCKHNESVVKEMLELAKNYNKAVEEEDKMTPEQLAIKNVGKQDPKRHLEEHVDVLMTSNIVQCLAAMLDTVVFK
HNF4A DNA FP: change in binding of human HNF4 alpha to DNA; P41235; HNF4a-FITC DNA binding, fluorescence polarization, 1 h; activity change, % at 10 µM; hit rate 0.3% among 360,000; AID 1224865; in the data active = activity change above about 30%, passing the limit was not always enough
CRFR2-BP ag: agonists of human CRF-binding protein/CRF-R2 receptor complex; HEK293 CRF-R2/CRF-BP, calcium dye fluorescence (FLIPR); percent of saturating CRF peptide response; activation, % at 13.2 µM; hit rate 0.46% among 350,000; AID 588473;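 active = activation of at least 50%, plus an integration ratio under a set limit after plate pattern correction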;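 also: plate controls were neutral control wells without compound for no effect and CRF at EC100 for full effect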
TPT1 inh: blocks Candida albicans tRNA 2'-phosphotransferase. inhibition, % at 5 µM. hit rate 0.81% among 300,000. recombinant caTPT1, FP RNA substrate dephosphorylation. AID 1962;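 active = inhibition above the mean of all tested compounds plus 3 SD, set per screening campaign, cut at about 24% in these data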;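 also: plate controls were DMSO alone for no effect and ferristatin control at 100 nM for full effect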
Rpn11 inh conf: Rpn11 inhibition confirmation, single concentration | hit rate 29% among 1,900 | shares compounds with Rpn11 block | AID 602318 | inhibition, % at 20 µM | purified human 26S proteasome, Ub4-pepOG fluorescence polarization; proteasome pretreated with epoxomicin
MMP-2 inh: counter-screen for RPN11 inhibitors: inhibition of human MMP-2 | shares compounds with Rpn11 block | recombinant MMP-2, FRET peptide cleavage fluorescence | inhibition, % at 20 µM | hit rate 4% among 1,900 | AID 602330;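 also: human MMP-2 activated beforehand with APMA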
Thrombin inh: counter-screen for RPN11 inhibitors: inhibition of bovine thrombin; bovine thrombin cleavage of Ub4-pepOG, fluorescence polarization; inhibition, % at 20 µM; hit rate 13% among 1,900; AID 602333; shares compounds with Rpn11 block;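 active = mean inhibition at least 40% at 20 µM, or signal 3 deviations below plate average, so some actives read negative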;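 also: plate controls were thrombin with DMSO for no effect and buffer wells lacking thrombin for full effect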
Starred values were filed as active, the others as inactive; i = inactive; nt = not tested or not shown; + = active, no number. Compounds with a hit are over-represented: about 2.3% of the library has one in this group of screens. Rule as the data show it, unless noted: active = inhibition above about 40%; inactive = the rest.

SMILES	CRFR2-BP antag	CSN deneddyl inh	Rpn11 block	HNF4A DNA FP	CRFR2-BP ag	TPT1 inh	Rpn11 inh conf	MMP-2 inh	Thrombin inh
COc1ccc(C(=O)CSc2nnc(NC(=O)C3CC(=O)N(c4ccccc4)C3)s2)cc1 (stereo unspecified)	9	-3	+	4	3	4	13	2	-4
Cc1c(Cc2ccccc2)sc(NC(=O)/C=C/c2cccc3ccccc23)c1C(N)=O	5	2	+	4	1	-1	-6	-8	-33
C#CCOCCOCCOCCNc1nc(N2CCN(C(=O)CCCCCCCCCCNC(=O)[C@H](CCCCN)n3cc(CCCC(=O)O)nn3)CC2)nc(N2CCN(C(=O)CCCCCCCCCCNC(=O)[C@H](CCCCN)n3cc(CCCC(=O)O)nn3)CC2)n1	1	2	i	0	1	1	nt	nt	nt
Oc1[nH]c2ccccc2c1N=Nc1nc2ccccc2s1	26	4	+	2	0	10	14	-16	33
Cc1nnn(-c2nonc2N)c1C(=O)NNC(=O)c1ccc(Cl)c(Cl)c1	7	-3	+	-2	-2	-1	0	0	4
Cc1nc2ccc(NC(=O)NC(=O)c3c(Cl)cccc3Cl)cc2o1	10	-1	i	2	0	2	nt	nt	nt
O=C(C[n+]1ccc(C(=O)N/N=C/c2ccc(O)cc2)cc1)c1ccccc1	-15	2	+	7	4	8	0	13	-14
CCc1c(Cl)nc(N)nc1Nc1ccccc1C	-1	0	+	25	-1	nt	-31	-14	-19
Cc1cc(C(F)(F)F)nc(SCCN2CCOCC2)c1C#N	-37	19	+	29	1	9	50*	-13	29
C/C(=N/NC(=O)c1cc(-c2cccc([N+](=O)[O-])c2)n[nH]1)c1cccc(O)c1	-3	5	i	1	-2	3	nt	nt	nt
Nc1c(C(=O)NCCN2CCOCC2)c2nc3ccccc3nc2n1CCc1ccccc1	-10	11	+	2	-1	4	5	8	-7
O=C(O)c1ccc(COc2ccccc2C=C2C(=O)c3ccccc3C2=O)cc1	81*	-1	+	2	-1	5	66*	-18	15
COc1ccc(N2CCc3c(C)nc4c(OC)cccc4c32)cc1	-1	10	+	5	1	0	-15	-25	-2
Cc1ccc(C(=O)CSc2nc(N)cc(=O)[nH]2)cc1C	11	-7	i	-2	0	-2	nt	nt	nt
Cc1cccc(NC(=O)c2ccc(S(=O)(=O)NCc3cccnc3)cc2)c1	-3	-3	i	0	1	-1	nt	nt	nt
COc1cccc(N2CCN(C3OC(=O)c4ccccc43)CC2)c1 (stereo unspecified)	-8	-5	i	-5	2	-6	nt	nt	nt
O=C1NC[C@@H](CCCCN2CCN(CCC3CCCCC3)C(=O)C2=O)N(CCC2CCCCC2)C1=O	nt	2	nt	2	nt	nt	nt	nt	nt
Clc1cccc(Sc2ccc(-c3ccccn3)s2)c1	-1	0	+	-38	2	-1	-12	-4	-16
O=C(NNc1ncnc2ccccc12)c1cccc(Cl)c1	-5	7	+	0	-1	-1	77*	-26	-4
COc1cc(/C=C2\SC(=Nc3ccccc3)N(CCc3c[nH]c4ccccc34)C2=O)ccc1OC(C)C(=O)O (stereo unspecified)	-21	4	i	-3	-2	2	nt	nt	nt
CN1CCN(S(=O)(=O)c2cccc(C(=O)Nc3sc4c(c3C(N)=O)CCCC4)c2)CC1	17	1	+	0	-1	2	6	25	-3
Cc1ccc(S(=O)(=O)N2CCOC2C(Cl)(Cl)Cl)cc1 (stereo unspecified)	-11	1	i	1	0	-2	nt	nt	nt
Cc1cc(Nc2c(C)cccc2C)n2nc(C)nc2n1	10	2	i	0	-1	-1	nt	nt	nt
COc1ccc(OC)c2c1C(=O)c1ccccc1C2=O	35	nt	nt	nt	15	-140	nt	nt	nt
COC(=O)c1c(NC(=O)CCS(=O)(=O)c2ccccc2)sc2c1CCN(C)C2	-3	-1	i	14	0	3	nt	nt	nt
SMILES	CRFR2-BP antag	CSN deneddyl inh	Rpn11 block	HNF4A DNA FP	CRFR2-BP ag	TPT1 inh	Rpn11 inh conf	MMP-2 inh	Thrombin inh
CCN(CC(=O)Nc1c(F)cccc1F)C(=O)CCc1nc2sc3c(c2c(=O)[nH]1)CCCC3	4	27	+	2	-1	16	64*	-3	41*
CCOc1cc(/C=C(\C#N)C(=O)Nc2cccc(C(=O)O)c2)ccc1OCc1ccc(Br)cc1	13	22	+	-5	0	-4	-11	-7	-4
O=C1C=CC(=O)N1c1ccc2c(c1)Cc1cc(F)ccc1-2	-4	0	i	-11	3	nt	nt	nt	nt
Cc1ccc(CSC2=NCCN2S(=O)(=O)c2ccc(C)cc2)cc1	13	-5	i	-1	1	nt	nt	nt	nt
Nc1c(C(=O)NCc2ccc3c(c2)OCO3)c2nc3ccccc3nc2n1CCCN1CCOCC1	-30	4	+	4	5	11	25	-26	-5
CC(=O)CSc1nsc(SCC(C)=O)c1C#N	6	15	+	5	4	11	16	50*	15
CSc1sc(-c2nnc(SCC(=O)Nc3ccc(Cl)cc3)n2C)c2c1C=CCC2	7	1	+	4	0	4	2	-16	4
COc1ccccc1NC(=O)Cn1cnc2sc(C(=O)Nc3cc(OC)c(OC)c(OC)c3)c(C)c2c1=O	12	0	i	0	1	0	nt	nt	nt
Cc1ccc(C)n1-c1ccc(C(=O)/C=C/N(C)C)cc1	8	1	+	17	-3	16	8	-53	-2
COC(=O)C[C@@H]1C[C@@H]2c3cc(NS(=O)(=O)c4ccccc4)ccc3O[C@@H]2[C@@H](CO)O1	3	3	i	-2	0	nt	nt	nt	nt
C/C(=N\NC(=O)C1COc2ccccc2O1)c1ccccn1 (stereo unspecified)	5	-6	i	0	-2	-2	nt	nt	nt
